Assay [1] relates to Staphylococcus aureus. As to the kind of experiment: Antibacterial activity against Staphylococcus aureus ATCC 25923 after 18 to 24 hrs by CA-SFM and NCCLS-based broth microdilution method. Type of assay: functional. An outline of the steps:
(§1)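 MIC determined in liquid phase by broth microdilution in U-bottom 96-well plates. Bacteria were grown in Mueller-Hinton broth or agar, and isolate purity was checked at each test by colony morphology and Gram stain. The final inoculum was 1×10^5 CFU/mL, with a series of drug concentrations added. Plates were incubated 18–24 h at 35 °C, and growth was read by absorbance at 540 nm. MIC is expressed in µmol/L and µg/mL.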

Assay [2] has as its system Enterococcus faecalis. In words: Antibacterial activity against Enterococcus faecalis ATCC 29212 after 18 to 24 hrs by CA-SFM and NCCLS-based broth microdilution method. The format is functional. An outline of the steps: as §1
Assay [3] has as its system Staphylococcus aureus. As to the kind of experiment: Antibacterial activity against Staphylococcus aureus ATCC 29213 after 18 to 24 hrs by CA-SFM and NCCLS-based broth microdilution method. Type of assay: functional. An outline of the steps:
as §1

Assay [4] deals with Escherichia coli. As to the kind of experiment: Antibacterial activity against Escherichia coli ATCC 25922 after 18 to 24 hrs by CA-SFM and NCCLS-based broth microdilution method. Type of assay: functional. An outline of the steps:
as §1

The subject of assay [5] is Pseudomonas aeruginosa. In words: Antibacterial activity against Pseudomonas aeruginosa ATCC 27853 after 18 to 24 hrs by CA-SFM and NCCLS-based broth microdilution method. Type of assay: functional. A digest of the protocol: as §1
In assay [6] the test system is Enterococcus faecalis. In words: Antibacterial activity against Enterococcus faecalis ATCC 29212 at < 256 ug/mL after 18 to 24 hrs by CA-SFM and NCCLS-based broth microdilution method. The format is functional, organism-based.
Assay [7] concerns Escherichia coli. In words: Antibacterial activity against Escherichia coli ATCC 25922 at < 256 ug/mL after 18 to 24 hrs by CA-SFM and NCCLS-based broth microdilution method. The format is functional, organism-based.
Assay [8] concerns Pseudomonas aeruginosa. In words: Antibacterial activity against Pseudomonas aeruginosa ATCC 27853 at < 256 ug/mL after 18 to 24 hrs by CA-SFM and NCCLS-based broth microdilution method. Type of assay: functional, organism-based.
Assay [9] concerns Staphylococcus aureus. In words: Antibacterial activity against Staphylococcus aureus ATCC 25923 at < 256 ug/mL after 18 to 24 hrs by CA-SFM and NCCLS-based broth microdilution method. The format is functional, organism-based.
Assay [10] has as its system Staphylococcus aureus. In words: Antibacterial activity against Staphylococcus aureus ATCC 29213 at < 256 ug/mL after 18 to 24 hrs by CA-SFM and NCCLS-based broth microdilution method. The format is functional, organism-based.

Each structure is given as a SMILES string. Values after ≈ are worked out from the molar mass of the structure shown. Active and inactive are the calls of the source. The calls are words filed in the database; no cut-off is given here. Bounds are passed on as bounds.

Consider `NCCc1cc2c(O)c(c1)Cc1cc(CCN)cc(c1O)Cc1cc(CCN)cc(c1OCCCO)Cc1cc(CCN)cc(c1O)C2`, for which the MIC is 220 µM (≈ 144 µg/mL) against Staphylococcus aureus [1]; greater than 220 µM in the assay on Enterococcus faecalis [2]; 220 µM (≈ 144 µg/mL) in the assay on Staphylococcus aureus [3]; 110 µM (≈ 72 µg/mL) against Escherichia coli [4]; 220 µM (≈ 144 µg/mL) in the assay with Pseudomonas aeruginosa [5].
`CCn1cc(C(=O)OCCCOc2c3cc(CCN)cc2Cc2cc(CCN)cc(c2O)Cc2cc(CCN)cc(c2O)Cc2cc(CCN)cc(c2O)C3)c(=O)c2ccc(C)nc21`: the MIC was 50 µM (≈ 43.5 µg/mL) with Staphylococcus aureus [1]; 100 µM (≈ 86.9 µg/mL) with Enterococcus faecalis [2]; 50 µM (≈ 43.5 µg/mL) against Staphylococcus aureus [3]; 25 µM (≈ 21.7 µg/mL) with Escherichia coli [4]; 100 µM (≈ 86.9 µg/mL) with Pseudomonas aeruginosa [5].
Take `CCn1cc(C(=O)O)c(=O)c2ccc(C)nc21` [NALIDIXIC ACID]: the minimal inhibitory concentration (MIC) against Staphylococcus aureus [1] was found to be 200 µM (≈ 46.4 µg/mL); with Enterococcus faecalis [2], 200 µM (≈ 46.4 µg/mL); in the assay with Staphylococcus aureus [3], 200 µM (≈ 46.4 µg/mL); with Escherichia coli [4] it was 100 µM (≈ 23.2 µg/mL); against Pseudomonas aeruginosa [5], 200 µM (≈ 46.4 µg/mL).
With `O=C([O-])C(F)(F)F.[Na+]`, the outcome with Enterococcus faecalis [6], in the assay with Escherichia coli [7], in the assay on Pseudomonas aeruginosa [8], with Staphylococcus aureus [9] and in the assay with Staphylococcus aureus [10] was inactive.
